Blank lines part the entries; values can stand above or below the molecule they belong to.
Legend:
[1] = Plasma concentration in mouse at 50 mg/kg, po after 4 hrs; assay type: ADME, organism-based; design: dose 50 mg/kg, route oral
Outline: (§1)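 Nude mice given a single 50 mg/kg oral dose. Blood levels measured at 2 and 4 h (one compound at 1 h), three mice per measurement, with coefficient of variation reported.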

[2] = Plasma concentration in mouse at 50 mg/kg, po after 2 hrs; assay type: ADME, organism-based; design: dose 50 mg/kg, route oral; outline: as §1
[3] = Half life in male rat at 1 mg/kg, iv; assay type: ADME, organism-based; design: dose 1 mg/kg, route intravenous; details: in vivo
[4] = Metabolic stability in mouse liver microsomes; assay type: ADME, Microsome
Outline: (§2)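 Stability measured as half-life on exposure to male CD-1 mouse and rat liver microsomes.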

[5] = AUC (infinity) in male rat at 10 mg/kg, po; assay type: ADME, organism-based; design: time infinity, dose 10 mg/kg, route oral; details: plasma
[6] = Cmax in female rat at 10 mg/kg, po; assay type: ADME, organism-based; design: dose 10 mg/kg, route oral; details: in vivo
[7] = Clearance in nude mouse at 2 mg/kg, iv; assay type: ADME, organism-based; design: dose 2 mg/kg, route intravenous; details: in vivo
Outline: (§3)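 Female nude mice given a single dose, 2 mg/kg iv in 0.5% methylcellulose/1% Tween 80 brought to pH 3 with aqueous HCl, or 50 mg/kg by oral gavage. Three mice per group were bled by cardiac stick under isoflurane at 0.25, 0.5, 1, 4, 8 and 24 h and plasma collected. Cl, Vss, T1/2, Cmax, AUC extrapolated to infinity and %F were derived.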

[8] = AUC (infinity) in nude mouse at 50 mg/kg, po; assay type: ADME, organism-based; design: time infinity, dose 50 mg/kg, route oral; details: plasma; outline: as §3
[9] = Clearance in male rat at 1 mg/kg, iv; assay type: ADME, organism-based; design: dose 1 mg/kg, route intravenous; details: in vivo
[10] = Oral bioavailability in nude mouse at 50 mg/kg; assay type: ADME, organism-based; details: in vivo; outline: as §3
[11] = Metabolic stability in CD1 rat liver microsomes; assay type: ADME, Microsome; outline: as §2
[12] = Apparent permeability across PAMPA membrane; assay type: ADME; details: read-out: permeability
Outline: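 Permeability measured in a PAMPA assay, reported in cm/s.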

[13] = Clearance in female rat at 1 mg/kg, iv; assay type: ADME, organism-based; design: dose 1 mg/kg, route intravenous; details: in vivo
[14] = Oral bioavailability in female rat at 10 mg/kg; assay type: ADME, organism-based; details: in vivo
[15] = Volume of distribution at steady state in male rat at 1 mg/kg, iv; assay type: ADME, organism-based; design: dose 1 mg/kg, route intravenous; details: in vivo, read-out: Vdss
[16] = Volume of distribution at steady state in female rat at 1 mg/kg, iv; assay type: ADME, organism-based; design: dose 1 mg/kg, route intravenous; details: in vivo, read-out: Vdss
[17] = Oral bioavailability in male rat at 10 mg/kg; assay type: ADME, organism-based; details: in vivo
[18] = Half life in female rat at 1 mg/kg, iv; assay type: ADME, organism-based; design: dose 1 mg/kg, route intravenous; details: in vivo
[19] = Half life in nude mouse at 2 mg/kg, iv; assay type: ADME, organism-based; design: dose 2 mg/kg, route intravenous; details: in vivo; outline: as §3
[20] = AUC (infinity) in female rat at 10 mg/kg, po; assay type: ADME, organism-based; design: time infinity, dose 10 mg/kg, route oral; details: plasma
[21] = Cmax in nude mouse at 50 mg/kg, po; assay type: ADME, organism-based; design: dose 50 mg/kg, route oral; details: in vivo; outline: as §3
[22] = Cmax in male rat at 10 mg/kg, po; assay type: ADME, organism-based; design: dose 10 mg/kg, route oral; details: in vivo
[23] = Volume of distribution at steady state in nude mouse at 2 mg/kg, iv; assay type: ADME, organism-based; design: dose 2 mg/kg, route intravenous; details: in vivo, read-out: Vdss; outline: as §3
[24] = Plasma concentration in mouse at 50 mg/kg, po after 1 hr; assay type: ADME, organism-based; design: dose 50 mg/kg, route oral; outline: as §1

concentration at 4 h [1]: 85 ng/mL | concentration at 2 h [2]: 368 ng/mL
SMILES: CN1CCN(CC/C=C/c2ccc3c(Nc4ccc(Sc5nccn5C)c(Cl)c4)c(C#N)cnc3c2)CC1

half-life [3]: 108 min | half-life [4]: 16.5 min | AUC(0-inf) [5]: 204 ng·h/mL | Cmax [6]: 298 ng/mL | clearance [7]: 66 mL/min/kg | AUC(0-inf) [8]: 2170 ng·h/mL | concentration at 4 h [1]: 132 ng/mL | clearance [9]: 70.3 mL/min/kg | bioavailability [10]: 17% | half-life [11]: 21 min | Papp [12]: 0.45 ×10⁻⁶ cm/s | clearance [13]: 35.7 mL/min/kg | bioavailability [14]: 23% | Vd [15]: 7.6 L/kg | Vd [16]: 5.7 L/kg | bioavailability [17]: 13% | half-life [18]: 150 min | half-life [19]: 54 min | AUC(0-inf) [20]: 988 ng·h/mL | Cmax [21]: 510 ng/mL | Cmax [22]: 61 ng/mL | concentration at 2 h [2]: 494 ng/mL | Vd [23]: 2.7 L/kg
SMILES: CCN1CCN(CC/C=C/c2ccc3c(Nc4ccc(Sc5nccn5C)c(Cl)c4)c(C#N)cnc3c2)CC1

concentration at 4 h [1]: 76 ng/mL | concentration at 2 h [2]: 267 ng/mL
SMILES: COc1cc2c(Nc3ccc(Sc4nccn4C)c(Cl)c3)c(C#N)cnc2cc1/C=C/CCN1CCN(C)CC1

Further lines, the molecule ahead of its results:

SMILES: Cn1ccnc1Sc1ccc(Nc2c(C#N)cnc3cc(/C=C/CCN4CCOCC4)ccc23)cc1Cl
concentration at 4 h [1]: 22 ng/mL | concentration at 2 h [2]: 95 ng/mL

SMILES: Cn1ccnc1Sc1ccc(Nc2c(C#N)cnc3cc(/C=C/CCN4CCCC4)ccc23)cc1Cl
concentration at 4 h [1]: 82 ng/mL | concentration at 2 h [2]: 319 ng/mL

SMILES: Cn1ccnc1Sc1ccc(Nc2c(C#N)cnc3cc(/C=C/CN4CCCC4)ccc23)cc1Cl
concentration at 4 h [1]: 11 ng/mL | concentration at 1 h [24]: 72 ng/mL

— ChEMBL document CHEMBL1142456, “4-Anilino-7-alkenylquinoline-3-carbonitriles as potent MEK1 kinase inhibitors” (Bioorg Med Chem, 2008)
